In ChEMBL document CHEMBL4406880, “Design, synthesis, and bioactivity of dihydropyrimidine derivatives as kinesin spindle protein inhibitors” (Bioorg Med Chem, 2019):

Legend:
Format in all cases: functional
NCI-H23 = assay: Growth inhibition of human NCI-H23 cells assessed as growth percentage at 10 uM incubated for 48 hrs by sulforhodamine B assay relative to control; details: NCI-H23, 48 h, read-out: Activity
How it was run: (§1)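 NCI-60 one-dose screen. Cells in RPMI 1640 with 5% FBS and 2 mM L-glutamine, seeded at 5,000–40,000 cells/well according to doubling time, and preincubated overnight at 37 °C, 5% CO2. A time-zero plate was TCA-fixed at drug addition. Compound from DMSO stock, final 10 µM, 48 h; DMSO vehicle controls. Fixation with TCA, 10% final (16% for suspension cells). SRB stain, Tris solubilization, A515. Result given as % growth versus untreated cells.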

MDA-MB-231 = assay: Growth inhibition of human MDA-MB-231 cells assessed as growth percentage at 10 uM incubated for 48 hrs by sulforhodamine B assay relative to control; details: MDA-MB-231, 48 h, read-out: Activity; how it was run: as §1
SF-268 = assay: Growth inhibition of human SF268 cells assessed as growth percentage at 10 uM incubated for 48 hrs by sulforhodamine B assay relative to control; details: SF-268, 48 h, read-out: Activity
How it was run: (§2)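 NCI-60 single-dose screen. Cells were grown in RPMI 1640 with 5% FBS and 2 mM L-glutamine and plated at 5,000–40,000 cells/well. After an overnight preincubation at 37 °C in 5% CO2, compound was added at a final 10 µM from a DMSO stock, with DMSO/PBS controls. After 48 h, cells were TCA-fixed and stained with 0.4% SRB, and absorbance was read at 515 nm. Growth is given as a percentage of untreated control.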

NCI-H322M = assay: Growth inhibition of human NCI-H322M cells assessed as growth percentage at 10 uM incubated for 48 hrs by sulforhodamine B assay relative to control; details: read-out: Activity; how it was run: as §1
A498 = assay: Growth inhibition of human A498 cells assessed as growth percentage at 10 uM incubated for 48 hrs by sulforhodamine B assay relative to control; details: A498, 48 h, read-out: Activity
How it was run: (§3)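 NCI-60 one-dose screen: cells in RPMI 1640 with 5% FBS and 2 mM L-glutamine, plated at 5,000–40,000 cells/well and preincubated 24 h at 37 °C, 5% CO2. Compound is added from a DMSO stock to a final 10 µM and incubated 48 h. Cells are TCA-fixed and stained with sulforhodamine B, read at 515 nm. Output is % growth versus untreated control, with a time-zero plate.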

786-0 = assay: Growth inhibition of human 786-0 cells assessed as growth percentage at 10 uM incubated for 48 hrs by sulforhodamine B assay relative to control; details: 786-0, 48 h, read-out: Activity; how it was run: as §3
UACC-257 = assay: Growth inhibition of human UACC257 cells assessed as growth percentage at 10 uM incubated for 48 hrs by sulforhodamine B assay relative to control; details: UACC-257, 48 h, read-out: Activity; how it was run: as §2
HOP-92 = assay: Growth inhibition of human HOP92 cells assessed as growth percentage at 10 uM incubated for 48 hrs by sulforhodamine B assay relative to control; details: HOP-92, 48 h, read-out: Activity; how it was run: as §1
HOP-62 = assay: Growth inhibition of human HOP62 cells assessed as growth percentage at 10 uM incubated for 48 hrs by sulforhodamine B assay relative to control; details: HOP-62, 48 h, read-out: Activity; how it was run: as §1
OVCAR-8 = assay: Growth inhibition of human OVCAR8 cells assessed as growth percentage at 10 uM incubated for 48 hrs by sulforhodamine B assay relative to control; details: OVCAR-8, 48 h, read-out: Activity; how it was run: as §2
NCI/ADR-RES = assay: Growth inhibition of human NCI/ADR-RES cells assessed as growth percentage at 10 uM incubated for 48 hrs by sulforhodamine B assay relative to control; details: read-out: Activity; how it was run: as §1
Malme-3M = assay: Growth inhibition of human MALME-3M cells assessed as growth percentage at 10 uM incubated for 48 hrs by sulforhodamine B assay relative to control; details: read-out: Activity; how it was run: as §1
OVCAR-5 = assay: Growth inhibition of human OVCAR5 cells assessed as growth percentage at 10 uM incubated for 48 hrs by sulforhodamine B assay relative to control; details: OVCAR-5, 48 h, read-out: Activity; how it was run: as §2
SNB-19 = assay: Growth inhibition of human SNB19 cells assessed as growth percentage at 10 uM incubated for 48 hrs by sulforhodamine B assay relative to control; details: SNB-19, 48 h, read-out: Activity; how it was run: as §2
OVCAR-4 = assay: Growth inhibition of human OVCAR4 cells assessed as growth percentage at 10 uM incubated for 48 hrs by sulforhodamine B assay relative to control; details: OVCAR-4, 48 h, read-out: Activity; how it was run: as §1
T47D = assay: Growth inhibition of human T47D cells assessed as growth percentage at 10 uM incubated for 48 hrs by sulforhodamine B assay relative to control; details: read-out: Activity; how it was run: as §2
HCC 2998 = assay: Growth inhibition of human HCC2998 cells assessed as growth percentage at 10 uM incubated for 48 hrs by sulforhodamine B assay relative to control; details: HCC 2998, 48 h, read-out: Activity; how it was run: as §3
SK-MEL-2 = assay: Growth inhibition of human SK-MEL-2 cells assessed as growth percentage at 10 uM incubated for 48 hrs by sulforhodamine B assay relative to control; details: SK-MEL-2, 48 h, read-out: Activity; how it was run: as §2
SF-295 = assay: Growth inhibition of human SF295 cells assessed as growth percentage at 10 uM incubated for 48 hrs by sulforhodamine B assay relative to control; details: SF-295, 48 h, read-out: Activity; how it was run: as §2
SR = assay: Growth inhibition of human SR cells assessed as growth percentage at 10 uM incubated for 48 hrs by sulforhodamine B assay relative to control; details: read-out: Activity; how it was run: as §2
ACHN = assay: Growth inhibition of human ACHN cells assessed as growth percentage at 10 uM incubated for 48 hrs by sulforhodamine B assay relative to control; details: read-out: Activity; how it was run: as §3
NCI-H460 = assay: Growth inhibition of human NCI-H460 cells assessed as growth percentage at 10 uM incubated for 48 hrs by sulforhodamine B assay relative to control; details: NCI-H460, 48 h, read-out: Activity; how it was run: as §1
KM12 = assay: Growth inhibition of human KM12 cells assessed as growth percentage at 10 uM incubated for 48 hrs by sulforhodamine B assay relative to control; details: KM12, 48 h, read-out: Activity; how it was run: as §1
OVCAR-3 = assay: Growth inhibition of human OVCAR3 cells assessed as growth percentage at 10 uM incubated for 48 hrs by sulforhodamine B assay relative to control; details: OVCAR-3, 48 h, read-out: Activity; how it was run: as §1
EKVX = assay: Growth inhibition of human EKVX cells assessed as growth percentage at 10 uM incubated for 48 hrs by sulforhodamine B assay relative to control; details: read-out: Activity; how it was run: as §3
NCI-H522 = assay: Growth inhibition of human NCI-H522 cells assessed as growth percentage at 10 uM incubated for 48 hrs by sulforhodamine B assay relative to control; details: NCI-H522, 48 h, read-out: Activity; how it was run: as §1
SK-MEL-28 = assay: Growth inhibition of human SK-MEL-28 cells assessed as growth percentage at 10 uM incubated for 48 hrs by sulforhodamine B assay relative to control; details: SK-MEL-28, 48 h, read-out: Activity; how it was run: as §2

Row | SMILES | growth at 10 µM (NCI-H23) | growth at 10 µM (MDA-MB-231) | growth at 10 µM (SF-268) | growth at 10 µM (NCI-H322M) | growth at 10 µM (A498) | growth at 10 µM (786-0) | growth at 10 µM (UACC-257) | growth at 10 µM (HOP-92) | growth at 10 µM (HOP-62) | growth at 10 µM (OVCAR-8) | growth at 10 µM (NCI/ADR-RES) | growth at 10 µM (Malme-3M) | growth at 10 µM (OVCAR-5) | growth at 10 µM (SNB-19) | growth at 10 µM (OVCAR-4) | growth at 10 µM (T47D) | growth at 10 µM (HCC 2998) | growth at 10 µM (SK-MEL-2) | growth at 10 µM (SF-295) | growth at 10 µM (SR) | other results
1 | CC(=O)C1=C(C)Nc2nc3ccccc3n2C1c1ccc2c(c1)OCO2 (racemic) | 106% | 93.5% | 105% | 98.1% | 112% | 100% | 111% | 91% | 94.7% | 98.6% | 102% | 105% | 113% | 99.6% | 102% | 86.3% | 111% | 130% | 103% | 73.8% | growth at 10 µM (ACHN): 110%; growth at 10 µM (NCI-H460): 112%; growth at 10 µM (KM12): 96.4%; growth at 10 µM (OVCAR-3): 105%; growth at 10 µM (EKVX): 110%; growth at 10 µM (NCI-H522): 73%; growth at 10 µM (SK-MEL-28): 107%
2 | CC1=C(C(=O)OCC(C)C)C(c2ccc3c(c2)OCO3)NC(=S)N1 (racemic) | 99.5% | 118% | 97.8% | 117% | 121% | 104% | 95.6% | 103% | 121% | 102% | 96.7% | 105% | 105% | 103% | 103% | 81.9% | 112% | 101% | 104% | 104% | growth at 10 µM (ACHN): 98.5%; growth at 10 µM (NCI-H460): 110%; growth at 10 µM (KM12): 99.1%; growth at 10 µM (OVCAR-3): 109%; growth at 10 µM (EKVX): 104%; growth at 10 µM (NCI-H522): 82.2%; growth at 10 µM (SK-MEL-28): 119%
3 | CC1=C(C(=O)OC(C)C)C(c2ccc3c(c2)OCO3)NC(=S)N1 (racemic) | 99.2% | 101% | 103% | 108% | 109% | 104% | 100% | 96.6% | 119% | 102% | 101% | 95.9% | 105% | 95.5% | 98.4% | 91.4% | 115% | 102% | 95.8% | 103% | growth at 10 µM (ACHN): 99.3%; growth at 10 µM (NCI-H460): 110%; growth at 10 µM (KM12): 108%; growth at 10 µM (OVCAR-3): 121%; growth at 10 µM (EKVX): 94.4%; growth at 10 µM (NCI-H522): 86.4%; growth at 10 µM (SK-MEL-28): 106%
4 | CC(=O)N1C(=S)NC(C)=C(C(=O)OCC(C)C)C1c1ccc2c(c1)OCO2 (racemic) | 97.1% | 88.7% | 100% | 102% | 104% | 95.1% | 99.5% | 80.6% | 91.9% | 95.9% | 97% | 108% | 99.4% | 97.9% | 79.6% | 66.7% | 110% | 102% | 101% | 80% | growth at 10 µM (ACHN): 105%; growth at 10 µM (NCI-H460): 105%; growth at 10 µM (KM12): 93.8%; growth at 10 µM (OVCAR-3): 96.8%; growth at 10 µM (EKVX): 99.8%; growth at 10 µM (NCI-H522): 74.9%; growth at 10 µM (SK-MEL-28): 105%
